Test results as given in paper PMC3962796 (Environmental science & technology, 2013).
Read-outs that look alike come from different tables or passages of the source.

Experiments:
[1] = type: in vivo, male Sprague-Dawley rats; settings: for half-life: male, Sprague-Dawley, rat, inhaled or intranasal, 1.8 ug
In short: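 Male Sprague-Dawley rats (237.6 ± 1.6 g; n=4/group) were exposed nose-only to test compound vapor. The vapor came from air at 4.0 L/min bubbled through the neat compound at 25.0°C, then diluted to 10.0 L/min. Exposure was 1 h, a 1 h break, then 1 h. Shams breathed filtered air. Rats were killed 0, 4 and 8 h post exposure, shams at 2 and 6 h. Lung, liver and serum were PLE-extracted and analysed by GC-MS SIM. Results were blank/surrogate-corrected and lipid-normalized. Analysis used t-tests (p<0.05) and Gauss-Newton non-linear regression.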

[2] = cited from earlier work; for half-life after inhalation exposure (tissues overall): administered as part of Aroclor mixture, same duration of inhalation exposure, Figure S2
[3] = two-component exponential decay; blood, liver and muscle; intravenous; cited from earlier work
[4] = first order model fit, lipid weight basis

Structure (SMILES): Oc1ccc(-c2cccc(Cl)c2)cc1Cl [4-OH-CB11, 3,3′-dichlorobiphenyl-4-ol]
- ratio of 4-OH-CB11 to CB11 in liver ([1]; 0 h post exposure): 0.7±0.0
- mean liver 4-OH-CB11 level relative to sentinel rats ([1]; 4 h group vs sentinel rats): 15 fold
- mean liver 4-OH-CB11 level relative to sham rats ([1]; 4 h group vs sham-exposed, not statistically significant): 4 fold
- ratio of 4-OH-CB11 to CB11 in liver ([1]; 4 h post exposure): 0.9±0.2
- ratio of 4-OH-CB11 to CB11 in liver ([1]; 8 h post exposure): 1.1±0.1
- detection of 4-OH-CB11 in liver ([1]; liver of all PCB-exposed animals): detected
- detection of 4-OH-CB11 in lung ([1]; lung samples of exposed rats): not detected
- detection of 4-OH-CB11 in serum ([1]; serum samples of exposed rats): not detected

Structure (SMILES): Clc1ccccc1-c1ccccc1 [CB1, monochlorobiphenyl]
- level remaining during the inhalation exposure ([2]; Aroclor 1242 vapor inhalation): barely detectable levels

Structure (SMILES): Clc1ccccc1-c1ccccc1Cl [CB4]
- level remaining during the inhalation exposure ([2]; Aroclor 1242 vapor inhalation): barely detectable levels

Structure (SMILES): Clc1ccc(-c2ccccc2Cl)cc1 [CB8, 2,4′-Dichlorobiphenyl]
- half-life after inhalation exposure (tissues overall) [2]: 5 to 8 h

Structure (SMILES): Clc1cccc(-c2cccc(Cl)c2)c1 [CB11, 3,3′-dichlorobiphenyl]
- C0 (initial concentration) of CB11 in liver [1, 4]: 73.6 ng/g l.w.
- C0 (initial concentration) of CB11 in serum [1, 4]: 295 ng/g l.w.
- C0 (initial concentration) of CB11 in lung ([1]; first order model fit, lipid weight basis, inhalation 106 μg/m^3 for 2 h): 932 ng/g l.w.
- half-life ([1]; liver): 2.1 h
- half-life ([1]; lung): 1.9 h
- half-life ([1]; serum): 1.8 h

Structure (SMILES): Clc1ccc(-c2ccc(Cl)cc2)cc1 [CB15, 4,4′-dichlorobiphenyl]
- half-life after inhalation exposure (tissues overall) [2]: 5 to 8 h

Structure (SMILES): Clc1ccc(-c2ccc(Cl)cc2Cl)cc1 [CB28]
- time of peak concentration after exposure ([2]; Aroclor 1242 vapor inhalation, suggests redistribution phase): 1 h

Structure (SMILES): Clc1ccc(Cl)c(-c2c(Cl)ccc(Cl)c2Cl)c1Cl [CB136, 2,2′,3,3′,6′6′-hexachlorobiphenyl]
- t½ of initial fast distribution phase [3]: 1.7 to 10.6 h
- t½ of subsequent slower elimination phase [3]: 55.2 to 406 h

Structure (SMILES): Clc1cc(Cl)c(-c2cc(Cl)c(Cl)cc2Cl)cc1Cl [CB153]
- t½ of initial fast distribution phase [3]: 1.7 to 10.6 h
- t½ of subsequent slower elimination phase [3]: 55.2 to 406 h
